According to ChEMBL document CHEMBL4011622, “The Structure-Activity Relationship of a Tetrahydroisoquinoline Class of N-Methyl-d-Aspartate Receptor Modulators that Potentiates GluN2B-Containing N-Methyl-d-Aspartate Receptors” (J Med Chem, 2017):
pEC50: −log10 of the molar value. Active and inactive are the calls of the source. The calls are words filed in the database; no cut-off is given here.

Experiments:
[1] = molecular target: Glutamate receptor 1 (Rattus norvegicus) (UniProt P19490); experiment: Positive allosteric modulation of recombinant rat GluA1 receptor expressed in xenopus laevis oocyte assessed as potentiation of glutamate-induced current response at 30 uM at holding potential -40mV by two electrode voltage clamp method relative to glutamate
Sequence of Glutamate receptor 1 (Rattus norvegicus) (P19490 whole entry): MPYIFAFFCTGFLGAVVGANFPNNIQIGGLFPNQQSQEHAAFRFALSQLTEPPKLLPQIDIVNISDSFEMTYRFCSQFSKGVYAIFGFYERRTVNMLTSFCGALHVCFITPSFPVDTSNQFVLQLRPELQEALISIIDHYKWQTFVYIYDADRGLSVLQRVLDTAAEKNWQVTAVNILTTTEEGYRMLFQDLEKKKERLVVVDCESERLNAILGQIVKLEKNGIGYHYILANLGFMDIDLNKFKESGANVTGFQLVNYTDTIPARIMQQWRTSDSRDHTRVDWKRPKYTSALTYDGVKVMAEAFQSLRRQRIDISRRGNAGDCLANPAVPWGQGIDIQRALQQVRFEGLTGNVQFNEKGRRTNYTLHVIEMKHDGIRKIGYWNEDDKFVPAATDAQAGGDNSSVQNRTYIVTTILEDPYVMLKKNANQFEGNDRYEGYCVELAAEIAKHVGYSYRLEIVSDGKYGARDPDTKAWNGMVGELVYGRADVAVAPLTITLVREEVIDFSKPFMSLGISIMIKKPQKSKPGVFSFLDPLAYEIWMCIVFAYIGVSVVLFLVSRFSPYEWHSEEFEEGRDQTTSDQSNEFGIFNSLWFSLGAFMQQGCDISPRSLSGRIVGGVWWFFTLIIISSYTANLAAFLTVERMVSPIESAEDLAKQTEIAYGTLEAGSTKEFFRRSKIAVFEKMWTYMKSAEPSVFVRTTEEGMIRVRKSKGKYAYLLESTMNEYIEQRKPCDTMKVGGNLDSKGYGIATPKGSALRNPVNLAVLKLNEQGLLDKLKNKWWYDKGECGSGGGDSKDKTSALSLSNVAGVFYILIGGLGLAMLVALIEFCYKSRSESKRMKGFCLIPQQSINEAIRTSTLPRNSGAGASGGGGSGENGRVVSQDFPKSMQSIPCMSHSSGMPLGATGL

[2] = molecular target: T1, Glutamate NMDA receptor; Grin1/Grin2b (Rattus norvegicus) (UniProt P35439+Q00960); experiment: Positive allosteric modulation of recombinant rat GluN1/GluN2B receptor expressed in xenopus laevis oocyte assessed as potentiation of glutamate-induced current response at 30 uM at holding potential -40mV by two electrode voltage clamp method
[3] = molecular target: T2, Glutamate NMDA receptor; Grin1/Grin2c (Rattus norvegicus) (UniProt P35439+Q00961); experiment: Positive allosteric modulation of recombinant rat GluN1/GluN2C receptor expressed in xenopus laevis oocyte assessed as potentiation of glutamate-induced current response at 30 uM at holding potential -40mV by two electrode voltage clamp method
How it was run: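 Rat GluN1/GluN2C (modified GluN2C) expressed from injected mRNA in Xenopus oocytes; two-electrode voltage clamp at -40 mV, 23°C, recording solution pH 7.4 (90 NaCl, 1.0 KCl, 0.5 BaCl2, 0.005 EDTA, 10 HEPES, mM). Compound coapplied with 100 µM glutamate and 30 µM glycine; final DMSO 0.05-0.5%.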

[4] = molecular target: T3, Ionotropic glutamate receptor NMDA 1/2D (Rattus norvegicus) (UniProt P35439+Q62645); experiment: Positive allosteric modulation of recombinant rat GluN1/GluN2D receptor expressed in xenopus laevis oocyte assessed as potentiation of glycine-induced current response at 30 uM at holding potential -40mV by two electrode voltage clamp method
[5] = molecular target: T1, Glutamate NMDA receptor; Grin1/Grin2b (Rattus norvegicus); experiment: Positive allosteric modulation of recombinant rat GluN1/GluN2B receptor expressed in xenopus laevis oocyte assessed as potentiation of glutamate and glycine-induced current response at 30 uM at holding potential -40mV by two electrode voltage clamp method relative to control
How it was run: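 Two-electrode voltage clamp at -40 mV, 23°C, pH 7.4 Ba²⁺ recording solution, on Xenopus oocytes expressing rat NMDA receptors. Currents were evoked by 100 µM glutamate plus 30 µM glycine, with compound co-applied (DMSO 0.05–0.5% final). […] Each compound used at least 4 oocytes from at least 2 frogs.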

[6] = molecular target: Glutamate NMDA receptor; Grin1/Grin2b (Rattus norvegicus, UniProt P35439+Q00960); experiment: Positive allosteric modulation of recombinant rat GluN1/GluN2B receptor expressed in xenopus laevis oocyte assessed as potentiation of glutamate and glycine-induced current response at holding potential -40mV by two electrode voltage clamp method
How it was run: (§1)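 Two-electrode voltage clamp at -40 mV, 23°C, pH 7.4 Ba²⁺ recording solution, on Xenopus oocytes expressing rat NMDA receptors. Currents were evoked by 100 µM glutamate plus 30 µM glycine, with compound co-applied (DMSO 0.05–0.5% final). Each compound used at least 4 oocytes from at least 2 frogs.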

[7] = molecular target: Ionotropic glutamate receptor NMDA 1/2D (Rattus norvegicus, UniProt P35439+Q62645); experiment: Positive allosteric modulation of recombinant rat GluN1/GluN2D receptor expressed in xenopus laevis oocyte assessed as potentiation of glutamate and glycine-induced current response at holding potential -40mV by two electrode voltage clamp method; how it was run: as §1
[8] = molecular target: T1, Glutamate NMDA receptor; Grin1/Grin2b (Rattus norvegicus); experiment: Positive allosteric modulation of recombinant rat GluN1/GluN2B receptor expressed in xenopus laevis oocyte assessed as compound concentration required to show two fold increase in glutamate and glycine-induced current response at holding potential -40mV by two electrode voltage clamp method
[9] = molecular target: T2, Glutamate NMDA receptor; Grin1/Grin2c (Rattus norvegicus); experiment: Positive allosteric modulation of recombinant rat GluN1/GluN2C receptor expressed in xenopus laevis oocyte assessed as compound concentration required to show two fold increase in glutamate and glycine-induced current response at holding potential -40mV by two electrode voltage clamp method
[10] = molecular target: T3, Ionotropic glutamate receptor NMDA 1/2D (Rattus norvegicus); experiment: Positive allosteric modulation of recombinant rat GluN1/GluN2D receptor expressed in xenopus laevis oocyte assessed as compound concentration required to show two fold increase in glutamate and glycine-induced current response at holding potential -40mV by two electrode voltage clamp method
[11] = Cmax in C57Bl/6 mouse plasma at 10 mg/kg, ip after 2 hrs by LC/MS/MS analysis; format: ADME, organism-based; design: dose 10 mg/kg, route intraperitoneal
How it was run: (§2)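 Male/female not stated; 30–35 g C57Bl/6 mice given 10 mg/kg i.p. at 1.25 mg/mL in 5% NMP/20% solutol/75% of 20% hydroxypropyl-β-cyclodextrin. Blood was taken by cardiac puncture into heparin and brains were collected at 0, 15, 30, 60, 120 and 240 min, three mice per time point. Plasma and brain homogenate (1:4 water) were acetonitrile-precipitated and quantified by LC-MS/MS against an 8-point duplicate standard curve.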

[12] = test system: Brain; experiment: Drug uptake in C57Bl/6 mouse brain at 10 mg/kg, ip after 15 to 30 mins by LC/MS/MS analysis; format: ADME, organism-based; details: in vivo, read-out: Drug uptake; how it was run: as §2
[13] = Drug uptake in C57Bl/6 mouse brain at 10 mg/kg, ip after 4 hrs by LC/MS/MS analysis; format: ADME, organism-based; details: read-out: Drug uptake; how it was run: as §2
[14] = Ratio of drug level in C57Bl/6 mouse brain to plasma at 10 mg/kg, ip after 15 mins by LC/MS/MS analysis; format: ADME, organism-based; how it was run: as §2
[15] = Ratio of drug level in C57Bl/6 mouse brain to plasma at 10 mg/kg, ip after 4 hrs by LC/MS/MS analysis; format: ADME, organism-based; how it was run: as §2
[16] = test system: Liver; experiment: Drug level in human liver microsomes treated with (3-chlorophenyl)(6-isopropoxy-1-((4-methoxyphenoxy)methyl)-3,4-dihydroisoquinolin-2(1H)-yl)methanethione at […] measured at 30 mins by LC/MS/MS analysis; format: ADME, microsome; details: 0.5 h
[17] = test system: Mus musculus; experiment: Toxicity in C57Bl/6 mouse assessed as behavioral abnormalities at 10 mg/kg, ip; format: organism-based; details: in vivo
How it was run: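 C57Bl/6 mice (30–35 g) were dosed at 10 mg/kg i.p. in 5% NMP/20% solutol/75% of 20% hydroxypropyl-β-cyclodextrin and observed for behavioral abnormalities after dosing.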

[18] = molecular target: Glutamate receptor ionotropic, kainate 2 (Rattus norvegicus) (UniProt P42260); experiment: Positive allosteric modulation of recombinant rat GluK2 receptor expressed in xenopus laevis oocyte assessed as potentiation of glutamate-induced current response at 30 uM at holding potential -40mV by two electrode voltage clamp method relative to glutamate
Sequence of Glutamate receptor ionotropic, kainate 2 (Rattus norvegicus) (P42260 whole entry): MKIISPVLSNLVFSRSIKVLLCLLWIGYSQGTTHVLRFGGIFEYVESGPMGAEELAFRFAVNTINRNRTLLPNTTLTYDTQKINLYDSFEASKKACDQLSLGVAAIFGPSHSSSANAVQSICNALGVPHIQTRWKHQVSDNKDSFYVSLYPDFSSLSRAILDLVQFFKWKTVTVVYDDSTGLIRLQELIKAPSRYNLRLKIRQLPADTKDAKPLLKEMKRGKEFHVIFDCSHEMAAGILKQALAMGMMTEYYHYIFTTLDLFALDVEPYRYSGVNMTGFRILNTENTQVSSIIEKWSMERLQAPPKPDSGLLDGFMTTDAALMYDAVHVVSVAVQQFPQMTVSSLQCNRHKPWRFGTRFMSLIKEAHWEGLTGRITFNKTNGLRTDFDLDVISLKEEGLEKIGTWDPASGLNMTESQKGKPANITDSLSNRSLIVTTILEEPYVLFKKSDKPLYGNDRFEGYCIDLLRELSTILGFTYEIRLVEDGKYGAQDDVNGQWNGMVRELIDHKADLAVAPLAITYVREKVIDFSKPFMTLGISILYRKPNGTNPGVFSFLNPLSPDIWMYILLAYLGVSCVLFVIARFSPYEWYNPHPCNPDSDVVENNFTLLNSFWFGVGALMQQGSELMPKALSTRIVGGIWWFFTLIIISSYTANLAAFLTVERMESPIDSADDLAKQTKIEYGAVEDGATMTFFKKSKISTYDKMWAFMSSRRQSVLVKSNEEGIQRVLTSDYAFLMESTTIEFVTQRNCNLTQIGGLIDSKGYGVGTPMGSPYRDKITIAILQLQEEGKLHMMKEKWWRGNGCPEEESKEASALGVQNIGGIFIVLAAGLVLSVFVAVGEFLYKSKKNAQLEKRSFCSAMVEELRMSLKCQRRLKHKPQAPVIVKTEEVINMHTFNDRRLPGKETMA

For COc1ccc(OCC2c3ccc(OC(C)C)cc3CCN2C(=O)c2cccc(Cl)c2)cc1 (centres undefined), the Activity [1] was 106%, the Activity [2] was “inactive” and the Activity [3] was “inactive”. For the same molecule, the Activity [4] was “inactive”, the Activity [5] was 195% and the Emax [5] was 202%. It also gave a pEC50 [6] of 5.28, a pEC50 [7] of 5.52 and a CD [8] of 64 µM. It also gave a CD [9] of 4.6 µM, a CD [10] of 4.9 µM and a Cmax [11] of 1.7 µM. It also gave a concentration [12] of 0.7 µM, a concentration at 4 h [13] of 0.4 µM and a BPR [14] of 0.7. The BPR [15] was 0.9, the Drug metabolism [16] was “Metabolite_Detected” and the Activity [17] was “Non-Toxic”. It also gave an Activity [18] of 96%.
